According to ChEMBL document CHEMBL5344415, “Synthesis and Characterization of Phenylalanine Amides Active against Mycobacterium abscessus and Other Mycobacteria” (J Med Chem, 2023):
Values after ≈ are worked out from the molar mass of the structure shown.

Tests used:
[1] = system: Mycolicibacterium smegmatis; assay: Antibacterial activity against Mycobacterium smegmatis mc2 155 expressing tomato RFP assessed as bacterial growth inhibition incubated for 3 days in 7H9 medium by RFP fluorescence based broth microdilution method; assay type: functional; conditions: mc2 155, 72 h, time 3 day
Summary of the method: (§1)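 Broth microdilution in 7H9 with 10 % ADS and 0.05 % Tween 80. Twofold nine-point dilution series. Inoculum 5 x 10⁵ cells/mL taken from a mid-log preculture. Incubation at 37 °C, 3 days for M. smegmatis and M. abscessus, 5 days for M. intracellulare. Read-out by RFP fluorescence (ex 544/em 590 nm). Controls were 1 % DMSO and 100 μM amikacin. MIC₉₀ from duplicates, averaged.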

[2] = system: Mycobacterium tuberculosis; assay: Antibacterial activity against Mycobacterium tuberculosis H37Rv ATCC 27294 assessed as bacterial growth inhibition incubated for 7 days in 7H9 medium by optical density based microplate reader analysis; assay type: functional; conditions: H37Rv ATCC 27294, 168 h, time 7 day
Summary of the method: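 Compounds serially diluted in flat-bottom 96-well plates. Mid-log culture mixed in to a final OD₆₀₀ of 0.05. Sealed plates incubated in humidified boxes at 37 °C for 7 days with shaking at 80 rpm. Turbidity read at 600 nm. MIC₉₀ taken from dose–response curves. Two biological replicates, averaged.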

[3] = system: Mycobacteroides abscessus; assay: Antibacterial activity against Mycobacterium abscessus ATCC 19977 expressing tomato RFP assessed as bacterial growth inhibition incubated for 3 days in 7H9 medium by RFP fluorescence based broth microdilution method; assay type: functional; conditions: ATCC 19977, 72 h, time 3 day; summary of the method: as §1
[4] = system: Mycobacteroides abscessus; assay: Antibacterial activity against Mycobacterium abscessus ATCC 19977 expressing tomato RFP assessed as bacterial growth inhibition incubated for 3 days in MHII medium by RFP fluorescence based broth microdilution method; assay type: functional; conditions: ATCC 19977, 72 h, time 3 day
Summary of the method: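 Broth microdilution in MHII broth with 0.05 % Tween 80, against the RFP-expressing strain. Twofold nine-point dilution series. Inoculum 5 x 10⁵ cells/mL from a mid-log preculture. Incubated 3 days at 37 °C. Read-out by RFP fluorescence (ex 544/em 590 nm). Controls were 1 % DMSO and 100 μM amikacin. MIC₉₀ from duplicates, averaged.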

[5] = system: Mycobacterium intracellulare; assay: Antibacterial activity against Mycobacterium intracellulare ATCC 35761 expressing tomato RFP assessed as bacterial growth inhibition incubated for 5 days in 7H9 medium by RFP fluorescence based broth microdilution method; assay type: functional; conditions: ATCC 35761, 120 h, time 5 day; summary of the method: as §1
[6] = system: Mycobacteroides abscessus; assay: Antibacterial activity against Mycobacterium abscessus Bamboo harboring inactive clarithromycin-sensitive erm41 C28 sequevar assessed as bacterial growth inhibition incubated for 3 days in 7H9 medium by optical density based method; assay type: functional; conditions: 72 h, time 3 day
[7] = system: Mycobacteroides abscessus; assay: Antibacterial activity against Mycobacterium abscessus ATCC 19977 expressing tomato RFP infected in human THP-1 cells assessed as bacterial growth inhibition incubated for 4 days in RPMI medium by RFP fluorescence based assay; assay type: functional; conditions: ATCC 19977, 96 h, time 4 day
Summary of the method: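 RFP M. abscessus washed, moved into RPMI, filtered through 5 µm and opsonised with 10 % human serum for 30 min. THP-1 cells infected at MOI 5:1 with PMA 40 ng/mL for 4 h at 37 °C, then washed. Infected cells (1x10⁵/well) given a ten-point twofold series. Incubated 4 days at 37 °C, 5 % CO₂. Cells PFA-fixed and DAPI-stained. RFP quantified by imaging. Controls were DMSO and 1.5 µM bedaquiline. Duplicate.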

A-375 = assay: Cytotoxicity against human A-375 cells assessed as reduction in cell viability incubated for 72 hrs by SRB assay; assay type: toxicity, cell-based
HT-29 = assay: Cytotoxicity against human HT-29 cells assessed as reduction in cell viability incubated for 72 hrs by SRB assay; assay type: toxicity, cell-based
MCF7 = assay: Cytotoxicity against human MCF7 cells assessed as reduction in cell viability incubated for 72 hrs by SRB assay; assay type: toxicity, cell-based
A2780 = assay: Cytotoxicity against human A2780 cells assessed as reduction in cell viability incubated for 72 hrs by SRB assay; assay type: toxicity, cell-based
[8] = Cytotoxicity against mouse NIH3T3 cells assessed as reduction in cell viability incubated for 72 hrs by SRB assay; assay type: toxicity, cell-based; conditions: mouse, NIH3T3 cells
HeLa = assay: Cytotoxicity against human HeLa cells assessed as reduction in cell viability incubated for 72 hrs by SRB assay; assay type: toxicity, cell-based
[9] = Kinetic solubility of compound in PBS at 0.78 to 500 uM measured immediately by nephelometric method; assay type: physicochemical; conditions: buffer, dose 0.78-500 µM
Summary of the method: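 DMSO stocks prediluted in DMSO, then diluted 1:50 into PBS (2 % DMSO final) and read immediately by nephelometry at 0.78–500 μM; blank-corrected data fitted by segmental regression; quadruplicates from one stock.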

HEK293 = assay: Cytotoxicity against HEK293 cells assessed as reduction in cell viability incubated for 72 hrs by SRB assay; assay type: toxicity, cell-based, Homo sapiens

Row | SMILES | MIC90 [1] [µM] | MIC90 [2] [µM] | MIC90 [3] [µM] | MIC90 [4] [µM] | MIC90 [5] [µM] | MIC50 [6] [µM] | MIC90 [6] [µM] | MIC50 [7] [µM] | MIC90 [7] [µM] | EC50 (A-375) [µM] | EC50 (HT-29) [µM] | EC50 (MCF7) [µM] | EC50 (A2780) [µM] | EC50 at 72 h [8] [µM] | EC50 (HeLa) [µM] | Kinetic_solubility [9] [µM] | EC50 (HEK293) [µM]
1 | O=C(N[C@H](Cc1ccccc1)C(=O)Nc1cc(F)ccc1N1CCSCC1)c1cccs1 | 3.13 (≈ 1.47 µg/mL) | 1.56 (≈ 0.733 µg/mL) | 25 (≈ 11.7 µg/mL) | 50 (≈ 23.5 µg/mL) | 0.78 (≈ 0.366 µg/mL) | 1.4 (≈ 0.657 µg/mL) | 14 (≈ 6.57 µg/mL) | 3.13 (≈ 1.47 µg/mL) | > 100 | > 30 | > 30 | > 30 | > 30 | > 30 | > 30 | 37 | 
2 | O=C(N[C@H](Cc1cccs1)C(=O)Nc1ccccc1N1CCOCC1)c1ccccc1F | 1.56 (≈ 0.708 µg/mL) | 3.13 (≈ 1.42 µg/mL) | 6.25 (≈ 2.83 µg/mL) | 12.5 (≈ 5.67 µg/mL) | 0.78 (≈ 0.354 µg/mL) | 2 (≈ 0.907 µg/mL) | 7 (≈ 3.17 µg/mL) | 6.25 (≈ 2.83 µg/mL) | 25 (≈ 11.3 µg/mL) | > 30 | > 30 | > 30 | > 30 | > 30 | > 30 | 39 | 
3 | O=C(N[C@H](Cc1ccc(O)cc1)C(=O)Nc1cc(F)ccc1N1CCS(=O)(=O)CC1)c1ccccc1F | 6.25 (≈ 3.31 µg/mL) | 0.78 (≈ 0.413 µg/mL) | 6.25 (≈ 3.31 µg/mL) | 6.25 (≈ 3.31 µg/mL) | 0.2 (≈ 0.106 µg/mL) | 1.1 (≈ 0.583 µg/mL) | 13 (≈ 6.88 µg/mL) | 3.13 (≈ 1.66 µg/mL) | 25 (≈ 13.2 µg/mL) | > 30 | > 30 | > 30 | > 30 | > 30 | > 30 | 158 | > 30
4 | O=C(N[C@H](Cc1ccccc1)C(=O)Nc1ccccc1C1CCSCC1)c1cccs1 | 6.25 (≈ 2.82 µg/mL) | > 25 | 50 (≈ 22.5 µg/mL) | 100 (≈ 45.1 µg/mL) | 6.25 (≈ 2.82 µg/mL) | 21 (≈ 9.46 µg/mL) | 44 (≈ 19.8 µg/mL) | > 100 | > 100 | > 30 | > 30 | > 30 | > 30 | > 30 | > 30 | 39 | 
5 | O=C(N[C@H](Cc1ccsc1)C(=O)Nc1ccccc1N1CC[S+]([O-])CC1)c1ccccc1F | 1.56 (≈ 0.758 µg/mL) | 3.13 (≈ 1.52 µg/mL) | 6.25 (≈ 3.04 µg/mL) | 12.5 (≈ 6.07 µg/mL) | 0.2 (≈ 0.0971 µg/mL) | 1.5 (≈ 0.728 µg/mL) | 4.4 (≈ 2.14 µg/mL) | 6.25 (≈ 3.04 µg/mL) | 50 (≈ 24.3 µg/mL) | > 30 | > 30 | > 30 | > 30 | > 30 | > 30 | 96 | 
6 | O=C(N[C@H](Cc1cccs1)C(=O)Nc1ccccc1N1CC[S+]([O-])CC1)c1ccccc1F | 1.56 (≈ 0.758 µg/mL) | 1.56 (≈ 0.758 µg/mL) | 6.25 (≈ 3.04 µg/mL) | 12.5 (≈ 6.07 µg/mL) | 0.2 (≈ 0.0971 µg/mL) | 1.8 (≈ 0.874 µg/mL) | 6.5 (≈ 3.16 µg/mL) | 6.25 (≈ 3.04 µg/mL) | 50 (≈ 24.3 µg/mL) | 29.3 | > 30 | 28.9 | 29 | > 30 | > 30 | 96 | 
7 | O=C(N[C@H](Cc1ccccc1)C(=O)Nc1cc(F)ccc1N1CC[S+]([O-])CC1)c1cccs1 | 1.56 (≈ 0.758 µg/mL) | 0.4 (≈ 0.194 µg/mL) | 1.56 (≈ 0.758 µg/mL) | 3.13 (≈ 1.52 µg/mL) | 0.05 (≈ 0.0243 µg/mL) | 0.28 (≈ 0.136 µg/mL) | 1.9 (≈ 0.923 µg/mL) | 0.78 (≈ 0.379 µg/mL) | 25 (≈ 12.1 µg/mL) | > 30 | > 30 | > 30 | > 30 | > 30 | > 30 | 131 | 
